# Biological target: T1, DNA topoisomerase 1 (Homo sapiens) (UniProt P11387)
# T1 sequence (whole entry): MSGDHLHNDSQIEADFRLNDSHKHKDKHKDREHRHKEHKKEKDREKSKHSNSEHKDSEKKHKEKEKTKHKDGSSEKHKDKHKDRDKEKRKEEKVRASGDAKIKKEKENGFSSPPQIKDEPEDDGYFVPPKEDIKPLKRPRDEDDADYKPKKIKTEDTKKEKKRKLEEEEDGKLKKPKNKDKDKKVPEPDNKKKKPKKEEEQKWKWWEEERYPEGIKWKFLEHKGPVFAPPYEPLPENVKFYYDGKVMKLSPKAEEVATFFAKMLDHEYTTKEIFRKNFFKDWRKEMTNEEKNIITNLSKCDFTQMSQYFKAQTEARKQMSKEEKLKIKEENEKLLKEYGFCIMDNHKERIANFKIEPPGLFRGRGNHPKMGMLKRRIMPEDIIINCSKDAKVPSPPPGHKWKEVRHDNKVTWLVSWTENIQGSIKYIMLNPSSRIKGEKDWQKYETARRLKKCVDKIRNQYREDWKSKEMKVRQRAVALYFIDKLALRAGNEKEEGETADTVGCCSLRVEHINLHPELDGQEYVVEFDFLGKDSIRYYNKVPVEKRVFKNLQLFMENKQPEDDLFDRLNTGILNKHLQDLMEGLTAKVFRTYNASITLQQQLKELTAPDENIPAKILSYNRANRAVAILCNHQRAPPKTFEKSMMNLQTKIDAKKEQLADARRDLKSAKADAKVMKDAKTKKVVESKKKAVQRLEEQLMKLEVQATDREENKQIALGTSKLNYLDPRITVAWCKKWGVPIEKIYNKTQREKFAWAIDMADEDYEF
# Test: Inhibition of recombinant human TOP1 mediated DNA cleavage after 20 mins by gel electrophoresis relative to camptothecin
# Design: concentration or dose not given beside the values
# Outline: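 117-bp oligonucleotide containing Top1 cleavage sites, 3'-end labeled with [α-32P]-dGTP by Klenow fill-in. About 2 nM substrate incubated with recombinant Top1 and various compound concentrations for 20 min at 25 °C in 10 mM Tris-HCl pH 7.5, 50 mM KCl, 5 mM MgCl2, 0.1 mM EDTA, 15 μg/mL BSA. Stopped with 0.5% SDS, run on 20% denaturing PAGE, phosphorimaged.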
row,SMILES,inhibition [%]
1,O=C1c2ccccc2-c2c1c1ccccc1c(=O)n2C[C@H](O)[C@@H](O)[C@H](O)CO,50
2,CC(O)Cn1c2c(c3ccccc3c1=O)C(=O)c1ccccc1-2 (racemic),20
3,O=C1c2ccccc2-c2c1c1ccccc1c(=O)n2C[C@H](O)[C@H](O)[C@H](O)CO,0
4,O=C(CO)Cn1c2c(c3ccccc3c1=O)C(=O)c1ccccc1-2,20
5,O=C1c2ccccc2-c2c1c1ccc([N+](=O)[O-])cc1c(=O)n2C[C@H](O)CO,> 95
6,C[C@H](CO)n1c2c(c3ccccc3c1=O)C(=O)c1ccccc1-2,20
7,O=C1c2ccccc2-c2c1c1ccccc1c(=O)n2CC(O)CO (racemic),50
8,C[C@H](O)Cn1c2c(c3ccccc3c1=O)C(=O)c1ccccc1-2,75
9,COc1cc2c3c(n(CCCNCCO)c(=O)c2cc1OC)-c1cc2c(cc1C3=O)OCO2 [LMP-744],> 95
10,COc1cc2c3c(n(CCCn4ccnc4)c(=O)c2cc1OC)-c1cc2c(cc1C3=O)OCO2 [INDIMITECAN],> 95

# System: HOP-62
# Test: Antiproliferative activity against human HOP62 cells by SRB assay
# Type: functional
# Outline: (§1)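 NCI 60-cell-line human tumor panel. Compounds first screened at one dose of 10^-5 M. Selected compounds then tested at five concentrations from 10^-8 to 10^-4 M. GI50 is the concentration giving 50% growth inhibition. GI50 values outside the tested range are assigned 10^-8 M or 10^-4 M.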
row,SMILES,GI50 [µM]
1,COc1cc2c3c(n(C)c(=O)c2cc1OC)-c1cc2c(cc1C3=O)OCO2,1.3
2,O=C1c2ccccc2-c2c1c1ccccc1c(=O)n2C[C@H](O)[C@@H](O)[C@H](O)CO,3.23
3,CC(O)Cn1c2c(c3ccccc3c1=O)C(=O)c1ccccc1-2 (racemic),3.46
4,O=C1c2ccccc2-c2c1c1ccccc1c(=O)n2C[C@H](O)[C@H](O)[C@H](O)CO,2.95
5,O=C(CO)Cn1c2c(c3ccccc3c1=O)C(=O)c1ccccc1-2,40.7
6,O=C1c2ccccc2-c2c1c1ccc([N+](=O)[O-])cc1c(=O)n2C[C@H](O)CO,0.089
7,O=C1c2ccccc2-c2c1c1ccccc1c(=O)n2CC(O)CO (racemic),7.76
8,O=C1c2ccccc2-c2c1c1ccccc1c(=O)n2C[C@H](O)[C@H](O)[C@H](O)[C@H](O)CO,3.23

# System: HCT-116
# Test: Antiproliferative activity against human HCT116 cells by SRB assay
# Type: functional
# Outline: as §1
row,SMILES,GI50 [µM]
1,COc1cc2c3c(n(C)c(=O)c2cc1OC)-c1cc2c(cc1C3=O)OCO2,35
2,O=C1c2ccccc2-c2c1c1ccccc1c(=O)n2C[C@H](O)[C@@H](O)[C@H](O)CO,3.39
3,CC(O)Cn1c2c(c3ccccc3c1=O)C(=O)c1ccccc1-2 (racemic),5.75
4,O=C1c2ccccc2-c2c1c1ccccc1c(=O)n2C[C@H](O)[C@H](O)[C@H](O)CO,3.39
5,O=C(CO)Cn1c2c(c3ccccc3c1=O)C(=O)c1ccccc1-2,30.9
6,O=C1c2ccccc2-c2c1c1ccc([N+](=O)[O-])cc1c(=O)n2C[C@H](O)CO,0.025
7,O=C1c2ccccc2-c2c1c1ccccc1c(=O)n2CC(O)CO (racemic),4.36
8,O=C1c2ccccc2-c2c1c1ccccc1c(=O)n2C[C@H](O)[C@H](O)[C@H](O)[C@H](O)CO,4.17

# System: SF-539
# Test: Antiproliferative activity against human SF539 cells by SRB assay
# Type: functional
# Outline: as §1
row,SMILES,GI50 [µM]
1,O=C1c2ccccc2-c2c1c1ccccc1c(=O)n2C[C@H](O)[C@@H](O)[C@H](O)CO,7.94
2,CC(O)Cn1c2c(c3ccccc3c1=O)C(=O)c1ccccc1-2 (racemic),6.76
3,O=C1c2ccccc2-c2c1c1ccccc1c(=O)n2C[C@H](O)[C@H](O)[C@H](O)CO,2.14
4,O=C(CO)Cn1c2c(c3ccccc3c1=O)C(=O)c1ccccc1-2,20
5,O=C1c2ccccc2-c2c1c1ccc([N+](=O)[O-])cc1c(=O)n2C[C@H](O)CO,0.157
6,O=C1c2ccccc2-c2c1c1ccccc1c(=O)n2CC(O)CO (racemic),5.89
7,O=C1c2ccccc2-c2c1c1ccccc1c(=O)n2C[C@H](O)[C@H](O)[C@H](O)[C@H](O)CO,5.75
8,COc1cc2c3c(n(CCCNCCO)c(=O)c2cc1OC)-c1cc2c(cc1C3=O)OCO2 [LMP-744],0.04

# System: UACC-62
# Test: Antiproliferative activity against human UACC62 cells by SRB assay
# Type: functional
# Outline: as §1
row,SMILES,GI50 [µM]
1,COc1cc2c3c(n(C)c(=O)c2cc1OC)-c1cc2c(cc1C3=O)OCO2,4.2
2,O=C1c2ccccc2-c2c1c1ccccc1c(=O)n2C[C@H](O)[C@@H](O)[C@H](O)CO,2.88
3,CC(O)Cn1c2c(c3ccccc3c1=O)C(=O)c1ccccc1-2 (racemic),6.16
4,O=C1c2ccccc2-c2c1c1ccccc1c(=O)n2C[C@H](O)[C@H](O)[C@H](O)CO,3.23
5,O=C(CO)Cn1c2c(c3ccccc3c1=O)C(=O)c1ccccc1-2,58.9
6,O=C1c2ccccc2-c2c1c1ccc([N+](=O)[O-])cc1c(=O)n2C[C@H](O)CO,0.098
7,O=C1c2ccccc2-c2c1c1ccccc1c(=O)n2CC(O)CO (racemic),7.58
8,O=C1c2ccccc2-c2c1c1ccccc1c(=O)n2C[C@H](O)[C@H](O)[C@H](O)[C@H](O)CO,2.95

# System: OVCAR-3
# Test: Antiproliferative activity against human OVCAR3 cells by SRB assay
# Type: functional
# Outline: as §1
row,SMILES,GI50 [µM]
1,O=C1c2ccccc2-c2c1c1ccccc1c(=O)n2C[C@H](O)[C@@H](O)[C@H](O)CO,24
2,CC(O)Cn1c2c(c3ccccc3c1=O)C(=O)c1ccccc1-2 (racemic),16.2
3,O=C1c2ccccc2-c2c1c1ccccc1c(=O)n2C[C@H](O)[C@H](O)[C@H](O)CO,13.5
4,O=C(CO)Cn1c2c(c3ccccc3c1=O)C(=O)c1ccccc1-2,5.23
5,O=C1c2ccccc2-c2c1c1ccc([N+](=O)[O-])cc1c(=O)n2C[C@H](O)CO,0.309
6,O=C1c2ccccc2-c2c1c1ccccc1c(=O)n2CC(O)CO (racemic),18.6
7,O=C1c2ccccc2-c2c1c1ccccc1c(=O)n2C[C@H](O)[C@H](O)[C@H](O)[C@H](O)CO,13.8
8,COc1cc2c3c(n(CCCNCCO)c(=O)c2cc1OC)-c1cc2c(cc1C3=O)OCO2 [LMP-744],0.5

# System: SN12C
# Test: Antiproliferative activity against human SN12C cells by SRB assay
# Type: functional
# Outline: as §1
row,SMILES,GI50 [µM]
1,COc1cc2c3c(n(C)c(=O)c2cc1OC)-c1cc2c(cc1C3=O)OCO2,68
2,O=C1c2ccccc2-c2c1c1ccccc1c(=O)n2C[C@H](O)[C@@H](O)[C@H](O)CO,2.24
3,CC(O)Cn1c2c(c3ccccc3c1=O)C(=O)c1ccccc1-2 (racemic),3.98
4,O=C1c2ccccc2-c2c1c1ccccc1c(=O)n2C[C@H](O)[C@H](O)[C@H](O)CO,2.4
5,O=C(CO)Cn1c2c(c3ccccc3c1=O)C(=O)c1ccccc1-2,81.3
6,O=C1c2ccccc2-c2c1c1ccc([N+](=O)[O-])cc1c(=O)n2C[C@H](O)CO,0.241
7,O=C1c2ccccc2-c2c1c1ccccc1c(=O)n2CC(O)CO (racemic),2.95
8,O=C1c2ccccc2-c2c1c1ccccc1c(=O)n2C[C@H](O)[C@H](O)[C@H](O)[C@H](O)CO,3.39

# System: DU-145
# Test: Antiproliferative activity against human DU145 cells by SRB assay
# Type: functional
# Outline: as §1
row,SMILES,GI50 [µM]
1,COc1cc2c3c(n(C)c(=O)c2cc1OC)-c1cc2c(cc1C3=O)OCO2,37
2,CC(O)Cn1c2c(c3ccccc3c1=O)C(=O)c1ccccc1-2 (racemic),4.36
3,O=C1c2ccccc2-c2c1c1ccccc1c(=O)n2C[C@H](O)[C@H](O)[C@H](O)CO,1.32
4,O=C(CO)Cn1c2c(c3ccccc3c1=O)C(=O)c1ccccc1-2,17.8
5,O=C1c2ccccc2-c2c1c1ccc([N+](=O)[O-])cc1c(=O)n2C[C@H](O)CO,0.04
6,O=C1c2ccccc2-c2c1c1ccccc1c(=O)n2CC(O)CO (racemic),2.88
7,O=C1c2ccccc2-c2c1c1ccccc1c(=O)n2C[C@H](O)[C@H](O)[C@H](O)[C@H](O)CO,3.31

# System: MCF7
# Test: Antiproliferative activity against human MCF7 cells by SRB assay
# Type: functional
# Outline: as §1
row,SMILES,GI50 [µM]
1,COc1cc2c3c(n(C)c(=O)c2cc1OC)-c1cc2c(cc1C3=O)OCO2,1.58
2,CC[C@@]1(O)C(=O)OCc2c1cc1n(c2=O)Cc2cc3ccccc3nc2-1 [CAMPTOTHECIN],0.01
3,O=C1c2ccccc2-c2c1c1ccccc1c(=O)n2C[C@H](O)[C@@H](O)[C@H](O)CO,1.74
4,CC(O)Cn1c2c(c3ccccc3c1=O)C(=O)c1ccccc1-2 (racemic),3.8
5,O=C1c2ccccc2-c2c1c1ccccc1c(=O)n2C[C@H](O)[C@H](O)[C@H](O)CO,1.38
6,O=C(CO)Cn1c2c(c3ccccc3c1=O)C(=O)c1ccccc1-2,32.3
7,O=C1c2ccccc2-c2c1c1ccc([N+](=O)[O-])cc1c(=O)n2C[C@H](O)CO,0.016
8,O=C1c2ccccc2-c2c1c1ccccc1c(=O)n2CC(O)CO (racemic),3.55
9,O=C1c2ccccc2-c2c1c1ccccc1c(=O)n2C[C@H](O)[C@H](O)[C@H](O)[C@H](O)CO,1.78
10,COc1cc2c3c(n(CCCNCCO)c(=O)c2cc1OC)-c1cc2c(cc1C3=O)OCO2 [LMP-744],< 0.01
11,COc1cc2c3c(n(CCCn4ccnc4)c(=O)c2cc1OC)-c1cc2c(cc1C3=O)OCO2 [INDIMITECAN],0.01

# — ChEMBL document CHEMBL1821653, “Alcohol-, diol-, and carbohydrate-substituted indenoisoquinolines as topoisomerase I inhibitors: investigating the relationships involving stereochemistry, hydrogen bonding, and biological activity” (2011)
